Source: ChEMBL document CHEMBL1137012, “Structural optimization and biological evaluation of 2-substituted 5-hydroxyindole-3-carboxylates as potent inhibitors of human 5-lipoxygenase” (J Med Chem, 2009)
Calls of active or inactive are those of the source. The rule behind the calls is not given here.

Assays:
Rattus norvegicus [1] = assay: Antiinflammatory activity against lambda carrageenan-induced pleurisy in Wistar Han rat assessed as reduction in exudate volume at 4 mg/kg, ip administered 30 mins before carrageenan challenge measured after 4 hrs by trypan blue staining; format: functional; design: scale not given: the % may be the effect or the level left; conditions: route intraperitoneal
How it was run: (§1)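 Male Wistar Han rats (220-230 g; n = 10 per group) received compound ip, or vehicle (DMSO 4%), 30 min before intrapleural λ-carrageenan under anaesthesia. After 4 h, exudate was collected and its volume measured. Leukocytes were counted by light microscopy after trypan blue staining. LTB4 was measured by EIA (ng/rat). Data are mean ± SE.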

Rattus norvegicus [2] = assay: Antiinflammatory activity against lambda carrageenan-induced pleurisy in Wistar Han rat assessed as reduction in inflammatory cell number at 4 mg/kg, ip administered 30 mins before carrageenan challenge measured after 4 hrs by trypan blue staining; format: functional; design: scale not given: the % may be the effect or the level left; conditions: route intraperitoneal; how it was run: as §1
Rattus norvegicus [3] = assay: Antiinflammatory activity against lambda carrageenan-induced pleurisy in Wistar Han rat assessed as reduction in LTB4 levels at 4 mg/kg, ip before carrageenan challenge measured after 4 hrs by EIA; format: functional; design: scale not given: the % may be the effect or the level left; conditions: route intraperitoneal; how it was run: as §1
Neutrophil [4] = assay: Inhibition of […]-induced translocation of 5-lipoxygenase from cytosol to perinuclear region in human neutrophils at 100 uM by Western blotblot; format: functional, cell-based
Neutrophil [5] = assay: Inhibition of […]-induced translocation of 5-lipoxygenase from cytosol to perinuclear region in human neutrophils at 0.1 uM to 10 uM by Western blot; format: functional, cell-based
Rattus norvegicus [6] = assay: Antiinflammatory activity against lambda carrageenan-induced pleurisy in Wistar Han rat assessed as reduction in exudate volume at 10 mg/kg, ip administered 30 mins before carrageenan challenge measured after 4 hrs by trypan blue staining; format: functional; design: scale not given: the % may be the effect or the level left; conditions: route intraperitoneal; how it was run: as §1
Rattus norvegicus [7] = assay: Antiinflammatory activity against lambda carrageenan-induced pleurisy in Wistar Han rat assessed as reduction in cellular infiltration at 10 mg/kg, ip administered 30 mins before carrageenan challenge measured after 4 hrs by trypan blue staining; format: functional; design: scale not given: the % may be the effect or the level left; conditions: route intraperitoneal; how it was run: as §1
Rattus norvegicus [8] = assay: Antiinflammatory activity against lambda carrageenan-induced pleurisy in Wistar Han rat assessed as reduction in LTB4 level at 10 mg/kg, ip administered 30 mins before carrageenan challenge measured after 4 hrs by EIA; format: functional; design: scale not given: the % may be the effect or the level left; conditions: route intraperitoneal; how it was run: as §1

CCOC(=O)c1c(Cc2cccc(Cl)c2)[nH]c2c1cc(O)c1ccccc12
Activity (Rattus norvegicus [1]): 77%
Activity (Rattus norvegicus [2]): 40%
Activity (Rattus norvegicus [3]): 49%
Activity (Neutrophil [4]): inactive

CC(C)c1ccc2c(c1)c(SC(C)(C)C)c(CC(C)(C)C(=O)O)n2Cc1ccc(Cl)cc1
Activity (Neutrophil [5]): inactive

CC(c1cc2ccccc2s1)N(O)C(N)=O (stereo not drawn) [ZILEUTON]
Activity (Rattus norvegicus [6]): 77%
Activity (Rattus norvegicus [7]): 41%
Activity (Rattus norvegicus [8]): 66%
